Source: ChEMBL document CHEMBL1154970, “Replacement of pyrazol-3-yl amine hinge binder with thiazol-2-yl amine: Discovery of potent and selective JAK2 inhibitors” (Bioorg Med Chem Lett, 2010)
pIC50: −log10 of the molar value.

What was measured:
[1] = Plasma concentration in nude mouse transplanted with recombinant TEL-JAK2 expressing BA/F3 cells at 10 mg/kg, po dosed on day 10 of transplantation measured after 2 hrs; format: ADME, organism-based, BaF3; parameters: dose 10 mg/kg, route oral
In short: (§1)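 Female nude mice implanted intravenously with Ba/F3 TEL-JAK2 cells on day 0, then dosed orally once at 10 mg/kg on day 10. Total plasma drug concentration measured at 2 or 6 h post-dose by LC-MS on a C18 column, water/MeCN with 0.1% formic acid; n = 3 per time point.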

[2] = Plasma concentration in nude mouse transplanted with recombinant TEL-JAK2 expressing BA/F3 cells at 10 mg/kg, po dosed on day 10 of transplantation measured after 6 hrs; format: ADME, organism-based, BaF3; parameters: dose 10 mg/kg, route oral; in short: as §1
BaF3 = test: Selectivity ratio of GI50 for mouse BA/F3 cells transfected with recombinant TEL-JAK3 kinase to GI50 for mouse BA/F3 cells transfected with recombinant TEL-JAK2 kinase; format: functional, cell-based
In short: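 Fold selectivity calculated as the TEL-JAK3 Ba/F3 GI50 divided by the TEL-JAK2 Ba/F3 GI50.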

[3] = Intrinsic clearance in rat liver microsomes at 2 uM by LC-MS/MS; format: ADME, Microsome
In short: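 Rat liver microsomes incubated with compound at 2 μM initial concentration; time-dependent disappearance of parent measured by LC–MS/MS to give intrinsic clearance (μL/min/mg).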

[4] = Growth inhibition of mouse BA/F3 cells transfected with recombinant TEL-JAK2 kinase after 48 hrs by alamar blue assay; format: functional, cell-based; conditions: BaF3, 48 h
In short: (§2)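 Proliferation of Ba/F3 cells transfected with TEL-JAK2 or TEL-JAK3 fusions; GI50 determined.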

[5] = biological target: T1, Tyrosine-protein kinase JAK2 (Homo sapiens, UniProt O60674); test: Inhibition of recombinant JAK2 kinase in presence of 5 mM ATP
[6] = Growth inhibition of mouse BA/F3 cells transfected with recombinant TEL-JAK3 kinase after 48 hrs by alamar blue assay; format: functional, cell-based, BaF3; in short: as §2
[7] = biological target: T1, Tyrosine-protein kinase JAK2; test: Inhibition of recombinant JAK2 kinase in presence of 5 mM ATP
[8] = Volume of distribution at steady state in Han Wistar rat at 3 mg/kg, iv; format: ADME, organism-based; parameters: dose 3 mg/kg, route intravenous; conditions: in vivo, read-out: Vdss
[9] = Half life in Han Wistar rat at 3 mg/kg, iv; format: ADME, organism-based; parameters: dose 3 mg/kg, route intravenous; conditions: in vivo
[10] = Clearance in Han Wistar rat at 3 mg/kg, iv; format: ADME, organism-based; parameters: dose 3 mg/kg, route intravenous; conditions: in vivo
[11] = Solubility of the compound; format: physicochemical
[12] = biological target: T1, Tyrosine-protein kinase JAK2; test: Inhibition of recombinant JAK2 kinase in presence of ATP
[13] = biological target: T1, Tyrosine-protein kinase JAK2; conditions: BaF3; 10 mg/kg
[14] = biological target: Voltage-gated inwardly rectifying potassium channel KCNH2 (Homo sapiens, UniProt Q12809)
[15] = Mus musculus, BaF3, 48 h, read-out: GI50

Sequence of Voltage-gated inwardly rectifying potassium channel KCNH2 (Q12809 whole entry): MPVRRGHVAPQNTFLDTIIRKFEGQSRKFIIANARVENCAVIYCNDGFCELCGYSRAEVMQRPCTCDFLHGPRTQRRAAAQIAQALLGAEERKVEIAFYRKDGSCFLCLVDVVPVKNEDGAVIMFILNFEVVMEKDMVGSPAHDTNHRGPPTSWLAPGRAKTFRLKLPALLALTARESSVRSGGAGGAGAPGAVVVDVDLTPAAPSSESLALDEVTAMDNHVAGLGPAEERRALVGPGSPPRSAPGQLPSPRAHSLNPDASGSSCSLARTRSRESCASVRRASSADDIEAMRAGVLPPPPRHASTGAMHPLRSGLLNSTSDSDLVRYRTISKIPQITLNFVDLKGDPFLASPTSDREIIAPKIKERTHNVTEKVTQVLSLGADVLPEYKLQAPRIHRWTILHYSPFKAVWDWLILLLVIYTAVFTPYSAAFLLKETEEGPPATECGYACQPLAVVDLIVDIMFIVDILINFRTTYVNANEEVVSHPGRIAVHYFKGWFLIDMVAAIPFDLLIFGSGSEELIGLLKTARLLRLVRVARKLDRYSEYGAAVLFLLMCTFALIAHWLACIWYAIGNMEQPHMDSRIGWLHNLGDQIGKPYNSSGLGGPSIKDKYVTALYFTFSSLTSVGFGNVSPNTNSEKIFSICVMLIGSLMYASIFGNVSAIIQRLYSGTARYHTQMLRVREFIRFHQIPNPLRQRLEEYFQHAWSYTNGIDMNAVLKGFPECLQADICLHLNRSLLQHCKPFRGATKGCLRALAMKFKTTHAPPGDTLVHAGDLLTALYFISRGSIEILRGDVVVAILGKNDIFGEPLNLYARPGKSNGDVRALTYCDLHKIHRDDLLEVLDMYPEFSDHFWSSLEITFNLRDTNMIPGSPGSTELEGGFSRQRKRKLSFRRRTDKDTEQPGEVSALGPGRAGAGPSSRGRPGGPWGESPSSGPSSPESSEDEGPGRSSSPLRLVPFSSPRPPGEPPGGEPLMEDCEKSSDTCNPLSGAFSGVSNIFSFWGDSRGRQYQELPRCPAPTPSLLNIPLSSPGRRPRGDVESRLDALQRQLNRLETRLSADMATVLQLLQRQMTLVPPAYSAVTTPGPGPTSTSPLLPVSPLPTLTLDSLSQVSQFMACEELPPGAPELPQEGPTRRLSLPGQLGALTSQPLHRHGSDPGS
T1 sequence (O60674 whole entry): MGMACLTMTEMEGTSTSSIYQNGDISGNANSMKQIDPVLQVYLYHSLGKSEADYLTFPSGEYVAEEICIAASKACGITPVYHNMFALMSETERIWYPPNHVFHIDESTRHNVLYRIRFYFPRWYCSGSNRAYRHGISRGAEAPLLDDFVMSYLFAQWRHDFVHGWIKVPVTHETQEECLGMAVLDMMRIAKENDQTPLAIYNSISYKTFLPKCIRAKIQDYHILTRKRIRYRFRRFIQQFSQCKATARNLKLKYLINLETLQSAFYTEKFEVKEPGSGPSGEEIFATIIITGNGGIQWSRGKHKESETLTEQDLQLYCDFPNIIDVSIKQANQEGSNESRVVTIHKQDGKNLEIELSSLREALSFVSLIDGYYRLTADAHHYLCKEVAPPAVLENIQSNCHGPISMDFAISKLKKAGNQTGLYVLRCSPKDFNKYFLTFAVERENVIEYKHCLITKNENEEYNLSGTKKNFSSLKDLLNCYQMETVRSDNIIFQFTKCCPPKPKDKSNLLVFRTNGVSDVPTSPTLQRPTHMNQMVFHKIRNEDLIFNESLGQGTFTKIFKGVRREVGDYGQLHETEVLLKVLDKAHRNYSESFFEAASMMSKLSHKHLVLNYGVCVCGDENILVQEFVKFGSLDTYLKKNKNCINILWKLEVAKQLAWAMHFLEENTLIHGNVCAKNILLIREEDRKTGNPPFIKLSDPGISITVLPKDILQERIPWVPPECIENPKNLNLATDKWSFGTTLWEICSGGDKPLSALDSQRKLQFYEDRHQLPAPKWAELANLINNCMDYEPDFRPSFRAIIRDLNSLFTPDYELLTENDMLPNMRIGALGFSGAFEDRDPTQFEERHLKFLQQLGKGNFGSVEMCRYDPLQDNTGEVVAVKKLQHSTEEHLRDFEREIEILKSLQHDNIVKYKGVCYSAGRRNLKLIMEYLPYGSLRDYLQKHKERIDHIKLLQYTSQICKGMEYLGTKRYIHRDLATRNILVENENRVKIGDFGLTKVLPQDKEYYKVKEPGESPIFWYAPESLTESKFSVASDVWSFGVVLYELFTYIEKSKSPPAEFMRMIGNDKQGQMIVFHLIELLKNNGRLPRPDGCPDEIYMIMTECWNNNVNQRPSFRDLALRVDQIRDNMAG

Row | Compound | concentration at 2 h [1] [ng/mL] | concentration at 6 h [2] [ng/mL] | RatioGI50 (BaF3) | microsomal CLint at 2 µM [3] [µL/min/mg] | GI50 [4] [nM] | GI50 ([6]; Mus musculus, BaF3, 48 h) [nM] | pIC50 [7] | Vd [8] [L/kg] | half-life [9] [min] | clearance [10] [mL/min/kg] | pIC50 [14] | further results
1 | Cc1cnc(Nc2nc(N[C@@H](C)c3ncc(F)cn3)nc(N3CCOCC3)c2F)s1 | 219 | 95 | – | – | – | – | – | – | – | – | – | –
2 | C[C@H](Nc1nc(Nc2ncc(C#N)s2)cc(N2CCOCC2)n1)c1ncc(F)cn1 | – | – | 10 | 41 | 53 | 520 | – | – | – | – | – | RatioGI50 [5]: 0.079
3 | C[C@H](Nc1nc(Nc2ncc(C#N)s2)cc(N2CCOCC2)n1)c1ccc(F)cn1 | – | – | – | 31 | 36 | 170 | > 8.52 | – | – | – | – | –
4 | Cc1cc(Nc2cncc(N[C@@H](C)c3ncc(F)cn3)n2)n[nH]1 | – | – | – | < 4 | – | – | – | 1.1 | 84 | 14 | – | solubility [11]: > 1000 µM; pIC50 [12]: > 8.52
5 | Cc1cnc(Nc2cc(N3CCOCC3)nc(N[C@@H](C)c3ncc(F)cn3)n2)s1 | 715 | 146 | 237 | 84 | – | – | 8.52 | 2.3 | 78 | 32 | < 4.49 | inhibition [13]: > 80%; GI50 ([4]; read-out: GI50): 5 nM; GI50 [6, 15]: 1100 nM
6 | COc1cc(Nc2ncc(C)s2)nc(N[C@@H](C)c2ncc(F)cn2)n1 | – | – | 35 | > 100 | – | – | > 8.52 | – | – | – | < 4.49 | GI50 ([4]; read-out: GI50): 42 nM; GI50 [6, 15]: 1500 nM
7 | Cc1cnc(Nc2cc(N3CCOCC3)nc(N[C@@H](C)c3ccc(F)cn3)n2)s1 | 126 | 55 | – | > 120 | – | 1200 | – | 2.8 | 72 | 38 | 4.92 | –
8 | Cc1cnc(Nc2cc(N3CCN(C)CC3)nc(N[C@@H](C)c3ccc(F)cn3)n2)s1 | – | – | – | 220 | 5 | – | > 8.52 | 8.5 | 78 | 80 | 4.89 | RatioGI50 (BaF3; Mus musculus, BaF3): 129; GI50 [6]: 0.62
9 | Cc1cnc(Nc2cncc(N[C@@H](C)c3ncc(F)cn3)n2)s1 | – | – | – | 52 | – | – | 7.31 | – | – | – | – | solubility [11]: > 1000 µM; pIC50 [12]: 8.40
